High-throughput results as filed in PubChem BioAssay.
A selection: hits, their analogues and other compounds. The true share with any hit is near 1.9%.
Lipid droplet = hepatic lipid droplet formation modulation; AML12 mouse hepatocytes, oleate lipid droplets, BODIPY imaging; 240,000 tested, 0.4% active; inhibition, % at 6.5 µM; AID 1656;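 active = lipid droplet intensity inhibited by at least 50%, with more than 500 cells counted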
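Assay system: AML12 mouse liver cells | Compound dosing: One dose, 6.5 µM compound | Read-out basis: Droplet intensity reduction, % inhibition | Measured by: Fluorescence imaging, 20x objective, two fields per well | Schedule: Overnight treatment with compound plus oleate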
H9c2 TAG inh = inhibitors of triacylglycerol accumulation; H9c2 cells, Nile Red lipid (TAG) fluorescence; cells loaded with 200 µM oleic acid; inhibition, % at 12.5 µM; 230,000 tested, 0.66% active;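 active = pattern-corrected inhibition of lipid staining of at least 50% with the nuclear-stain viability signal not falling by more than 50%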;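 also: 0% = DMSO wells and 100% = triacsin C control wells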
Jurkat NFkB inh = inhibitors of the PMA/ionomycin-induced NF-kB reporter in Jurkat cells; 330,000 tested, 0.53% active; inhibition, % at 4 µM; AID 435003; PMA/ionomycin-induced NF-kB luciferase reporter, luminescence; in the data active = inhibition above about 50%
697 NFkB inh = inhibitors of the PMA/ionomycin-induced NF-kB reporter in 697 B cells. inhibition, % at 4 µM. 697 B-cell NF-kB luciferase reporter, 16 h. 330,000 tested, 0.33% active; in the data active = inhibition above about 35%
aSyn 5UTR inh = 5' untranslated region of α-synuclein, MLPCN primary screen; 300,000 tested, 0.82% active; inhibition, % (tested at 7.5 µM); alpha-synuclein 5'UTR reporter, inhibitor activity; AID 1813; in the data active = inhibition above about 60%;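 also: H4 neuroglioblastoma cells stably carrying SNCA 5'UTR luciferase fusion; 0% = DMSO wells and 100% = positive control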
APP 5UTR inh = APP translation inhibition; 190,000 tested, 0.82% active; inhibition, % at 2 µM; SH-SY5Y APP 5'UTR-luciferase reporter, luminescence; AID 1285;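 active = inhibition above a set limit, derived from the sample mean plus 3 SD, cut at about 45% in these data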
H9c2 TAG conf = confirmation of triacylglycerol accumulation inhibitors | inhibition, % at 12.5 µM | AID 651629 | 990 tested, 71% active | shares compounds with H9c2 TAG inh | H9c2 lipid accumulation, Nile Red fluorescence; cells loaded with 200 µM oleic acid;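 active = mean inhibition across replicates of 40% or more; inactive = mean inhibition below 40%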;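 also: plate controls were DMSO only wells for no effect and Triacsin C treated wells for full effect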
Active calls of the source: *; · = no result given; ! = repeats disagree.

SMILES	Lipid droplet	H9c2 TAG inh	Jurkat NFkB inh	697 NFkB inh	aSyn 5UTR inh	APP 5UTR inh	H9c2 TAG conf
CN1C(=O)C(c2ccccc2[N+](=O)[O-])C(=O)c2ccccc21 (stereo unspecified)	·	·	-8.7	6.7	-12.5	·	·
CS(=O)(=O)Oc1ccc2c(c1)O/C(=C\C=C\c1ccccc1)C2=O	-13.8	54.3*	15.9	-11.7	-80.8	·	2.9
COc1ccc(CNc2oc(COc3ccc(Cl)cc3)nc2C#N)cc1	·	·	0.7	-6.5	9.6	1.1	·
CCc1nnc(NC(=O)c2nc(S(=O)(=O)Cc3cccc(C)c3)ncc2Cl)s1	-32.4	·	7.0	-122.5	-114.5	·	·
CN(C)c1nnnn1-c1ccc(Cl)cc1Cl	5.8	14.5	-1.1	7.9	-9.8	-3.4	·
O=C(NCCS(=O)(=O)c1ccc(Br)cc1)c1c(F)cccc1F	-1.0	4.3	-2.6	-8.0	5.8	·	·
CCCOc1ccc(F)cc1-c1cc(C(=O)NCc2cc(OC)cc(OC)c2)[nH]n1	·	53.7*	·	·	·	·	50.2*
C[C@H](CO)N1C[C@H](C)[C@@H](CN(C)S(=O)(=O)c2ccc(F)cc2)Oc2ccc(NC(=O)C3CCCCC3)cc2C1=O	·	4.3	-3.3	24.4	·	·	·
CCOC(=O)c1c(CSC(=N)N)n(-c2ccccc2)c2cc(Br)c(OC(C)=O)cc12	36.8	61.9*	0.7	-0.1	-71.0	·	67.6*
Cc1ccc(S(=O)(=O)CCC(=O)OCC(=O)c2cc(C)n(C)c2C)cc1	·	-0.1	-4.9	-0.7	·	·	·
O=C(Nc1ccc2ncccc2c1)c1cccc(Br)c1	-6.8	-10.7	-102.2	-87.9	-375.2	·	·
O=C(Nc1ccc2ccccc2c1)[C@@H]1C[C@H]1[C@@H](NP(=O)(c1ccccc1)c1ccccc1)c1ccccc1	42.8	52.1*	4.0	-16.7	·	4.9	33.6
Cn1cnnc1Sc1ccc(C(=O)OCC(=O)NCC(F)(F)F)cc1[N+](=O)[O-]	1.6	-0.4	-0.1	17.6	-9.8	·	·
Cc1ccc(NC(=O)COC(=O)c2ccc3c(c2)NC(=O)C2CCCN32)cc1 (stereo unspecified)	-5.1	66.4*	-4.1	3.3	-18.1	5.4	22.1
CC(NC(=O)c1ccc(Cl)c(S(=O)(=O)NC2CC2)c1)c1ccco1 (stereo unspecified)	·	-1.2	·	·	·	·	·
C[C@@H]1CN([C@H](C)CO)C(=O)c2c(c3ccccc3n2C)-c2ccccc2CO[C@H]1CN(C)Cc1ccc(-c2ccccc2)cc1	·	83.8*	·	·	·	·	52.8*
CCOc1ccc(CCNC(=O)CN(C)S(=O)(=O)c2cccc3nsnc23)cc1OCC	·	50.6*	5.4	-3.0	17.1	-5.4	43.7*
OCCN1CCN(CC(O)COc2ccc(C34CC5CC(CC(C5)C3)C4)cc2)CC1 (stereo unspecified)	1.7	63.4*	-33.3	-38.4	84.9*	3.9	37.2
CCOC(=O)c1cc(CC)sc1NC(=O)c1cc(OC)c(OC)c(OC)c1	14.3	65.6*	3.9	14.3	4.9	-0.9	36.9
CCOC(=O)CN(C(=O)CSc1nnc2c(n1)[nH]c1ccccc12)c1ccccc1	·	50.6*	0.1	-23.3	10.7	-14.5	29.5
Nc1ccccc1Nc1cccc(C(F)(F)F)c1	47.0	68.4*	19.8	22.4	-51.7	6.7	74.4*
COc1cccc(/C=N/NC(=O)CSc2cccc3cccnc23)c1	6.9	61.0*	21.1	4.7	11.8	·	55.7*
Cc1c(C(=O)N2CC3(CC(c4cccc(NC(=O)CC(c5ccccc5)c5ccccc5)c4)=NO3)C[C@@H]2C(N)=O)cc([N+](=O)[O-])cc1[N+](=O)[O-] (stereo partly specified)	-17.6	54.2*	11.1	5.8	12.0	·	42.5*
COc1cccc2c1C(=O)c1c(O)c3c(c(O)c1C2=O)C[C@@](O)(C(=O)CO)C[C@@H]3OC1CC(N)C(O)C(C)O1 (stereo partly specified)	·	36.4	·	·	·	·	·
CCOC(=O)[C@H]1[C@H]2COc3ccc(Cl)cc3[C@@H]2N2C(=O)c3cc(Cl)ccc3NC(=O)[C@@]12C	·	50.5*	0.9	-4.9	·	·	53.2*
SMILES	Lipid droplet	H9c2 TAG inh	Jurkat NFkB inh	697 NFkB inh	aSyn 5UTR inh	APP 5UTR inh	H9c2 TAG conf
CSc1cc(-c2ccc(Cl)cc2)n(Cc2ccccc2)c(=O)c1C#N	7.1	64.1*	3.0	10.5	-3.0	9.3	36.5
O=C(Nc1ccccc1Cc1ccccc1)c1ccncc1	9.5	-2.5	-0.7	-9.1	-6.5	·	·
CCOc1ccc(/C=N/Nc2cc(N3CCOCC3)ncn2)c(O)c1	·	17.6	·	·	·	·	·
CCOc1cc2[nH]c(=O)n(CCCCC(=O)N3CCCCCC3)c(=O)c2cc1OCC	12.6	63.1*	-0.8	-64.3	20.6	-20.0	35.0
O=[N+]([O-])c1ccc(Nc2nc(NC3CCCCC3)nc(N3CCCC3)n2)cc1	14.4	60.9*	-9.9	-24.8	10.3	-5.0	82.0*
CCC(=O)Nc1nonc1-c1nc2ccccc2n1Cc1cccc2ccccc12	-100.9	50.3*	43.8	-6.5	67.3*	89.2*	65.1*
CCCN(CCC)CCNC(=O)c1cc2c(=O)n(CC)c3ccccc3c2s1	9.1	51.6*	-37.7	4.4	-173.7	·	68.2*
CCc1ccc(NC(=O)CCC(=O)N2CCSc3ccccc32)cc1	-5.8	·	-12.2	3.0	-2.8	·	·
CCOc1ccccc1C1CC(=O)Nc2cc(OC)c(OC)c(OC)c21 (stereo unspecified)	-18.3	-6.8	-6.7	26.7	26.8	-5.3	·
COc1cc(-c2cc(NC(C)=O)c3ncc(-c4cc(OC)c(OC)c(OC)c4)n3c2)cc(OC)c1OC	·	43.0	·	·	·	·	·
CCn1c(SCC(=O)NCc2ccco2)nc2ccccc2c1=O	-7.4	5.2	-1.1	7.4	1.8	11.5	·
Cc1cc(=O)oc2cc(NC(=O)c3ccccc3C(=O)O)ccc12	·	·	2.3	7.3	5.9	·	·
COc1ccccc1NC(=O)Nc1nc(C(N)Cc2ccc(C(F)(F)F)cc2)cs1 (stereo unspecified)	·	79.1*	·	·	·	·	68.7*
CC(C)(Oc1ccc(Cl)cc1)C(=O)Nc1ccc2oc(-c3ccncc3)nc2c1	46.8	56.6*	16.4	-19.5	-29.1	-3.8	46.4*
CC(C)(C)c1ccc(OCC(O)CSc2ncn[nH]2)cc1 (stereo unspecified)	12.2	·	-32.2	-52.9	-15.3	-15.8	·
